High-throughput results: PubChem, several laboratories
S1P1 ag-PAM: activates or potentiates agonism at human S1P1 receptor; P21453; activation, % at 9.5 µM; S1P1 CRE-bla cells, forskolin, beta-lactamase FRET, potentiator mode; S1P1 agonist co-added at EC20, 2 nM; 100% = saturating reference agonist, 0% = basal; 0.57% of 56,000 active;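 active = activation above a cutoff set at the mean activation of all tested compounds plus 3 SD, cut at about 54% in these data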;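 note: forskolin at 4 µM as EC80 and the EC20 agonist is SEW2871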
S1P3 agonist: activates the human S1P3 receptor; Q99500; S1P3 NFAT-BLA reporter cells, agonism, FRET ratio; relative to 1 µM S1P, basal subtracted; activation, % at 4.5 µM; 0.1% of 60,000 active;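 active = activation above the screen-wide mean plus 3 SD, cut at about 4.5% in these data, passing the limit was not always enough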
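Assay system: stable CHO line with human S1P3, Gα16, NFAT-BLA reporter; Detection: FRET β-lactamase substrate fluorescence, excitation 405 nm, 460/535 nm emission ratio, background-subtracted; Read-out: percent activation versus median 1 µM S1P response, basal-subtracted, per plate; Incubation: cells plated overnight, compound 4 h 37 °C, substrate 2 h RT.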
D1 allo mod: D1 dopamine receptor (human) allosteric modulation; P21728; 5.9% of 58,000 active; B-score at 10 µM; HEK293 D1, CRE-luciferase, dopamine EC30 potentiation; actives deviate in either direction;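 active = luminescence count or its row- and column-corrected plate score outside the 99.7% band of the plate's sample wells, on either side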
Target sequence (P21728 whole entry, looked up): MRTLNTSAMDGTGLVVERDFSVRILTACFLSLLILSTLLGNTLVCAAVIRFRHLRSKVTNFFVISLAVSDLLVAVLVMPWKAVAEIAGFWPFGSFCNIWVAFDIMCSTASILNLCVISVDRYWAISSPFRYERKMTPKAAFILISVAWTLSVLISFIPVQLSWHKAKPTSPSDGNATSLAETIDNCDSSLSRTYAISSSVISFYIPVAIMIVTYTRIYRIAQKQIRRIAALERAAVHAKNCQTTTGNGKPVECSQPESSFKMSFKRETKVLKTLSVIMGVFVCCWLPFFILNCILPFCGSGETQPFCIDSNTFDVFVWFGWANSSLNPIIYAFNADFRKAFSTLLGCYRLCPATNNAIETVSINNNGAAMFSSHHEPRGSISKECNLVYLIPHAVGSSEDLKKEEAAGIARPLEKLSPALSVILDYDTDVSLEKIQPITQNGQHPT
M1 antag: antagonists of rat M1 muscarinic receptor; 3.4% of 64,000 active; CHO-M1 cells, Fluo-4 calcium, ACh EC80 antagonist mode; active compounds read low; P08482; B-score at 10 µM;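 active = calcium fluorescence response, raw or row-and-column corrected B-score, differing from the plate sample mean either way at a set confidence level, mostly lower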
M1 agonist: agonists of M1 muscarinic receptor | CHO-M1 cells, Fluo-4 calcium fluorescence, agonist mode; active compounds read high | B-score at 10 µM | 3% of 64,000 active;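 active = fluorescence rise, raw or as B-score row- and column-corrected plate score, outside the 99.7% band of its plate's samples, either direction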
TNAP act DEA: activators of human TNAP at intermediate phosphate acceptor | purified TNAP, CDP-star luminescence, 100 mM DEA, 30 min; active compounds read high; scale: 0 levamisole-inhibited, 1 vehicle-only enzyme | activation factor at 20 µM | 64,000 tested, under 10 active | AID 813;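 active = activation factor of at least 2 at 20 µM, relative to controls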
M1 antag confirm: M1 muscarinic receptor (rat) antagonism, confirmed; shares compounds with M1 antag; CHO-M1 cells, Fluo-4 calcium, ACh EC80 antagonism; active compounds read low; calcium response (max-min fluorescence) at 10 µM; 43% of 1,700 active; AID 677;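 active = calcium response below the same-plate mean of wells given acetylcholine alone at its 80%-effect dose, minus 3 SD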
mGluR4 antag: selectivity test for M1 antagonists: human mGluR4 receptor; fluorescence response (max-min) at 10 µM; AID 678; CHO-mGluR4 calcium flux, Fluo-4 fluorescence, glutamate EC80; active compounds read low; 0.9% of 1,700 active; shares compounds with M1 antag;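 active = fluorescence response below the plate's average for near-maximal glutamate wells, less 3 SD of those wells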;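 note: raw unnormalized fluorescence span taken in the window right after glutamate addition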
D1 mod confirm: D1 receptor (human) allosteric modulation, confirmed | shares compounds with D1 allo mod | HEK293 D1 CRE-luciferase, dopamine EC30 potentiation; active compounds read high | luminescence at 10 µM | 88% of 2,200 active | AID 642;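 active = luminescence in either of two replicates above the same-plate mean plus 3 SD of the low-dose dopamine control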
D1 ag no DA: D1 (human) signaling in absence of dopamine. shares compounds with D1 allo mod. HEK293 D1 CRE-luciferase, luminescence, no dopamine; active compounds read high. luminescence at 10 µM. 0.8% of 1,900 active. AID 646; in the data active = luminescence above about 3900
Isoprot counter: counter-screen for D1 modulators: isoproterenol response in HEK293 cells | shares compounds with D1 allo mod | HEK293 D1 CRE-luciferase, isoproterenol EC30 counter-screen; active compounds read high | luminescence at 10 µM | 63% of 2,200 active;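 active = luminescence in either replicate above plate mean of wells with a partly effective reference agonist dose plus 3 SD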;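 note: isoproterenol raises cAMP through native beta-adrenoceptor Gs so signal bypasses D1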
A number is an active result; – = inactive; · = no result given. Most compounds without a hit are left out; they make up all but 11% or so of the library.

SMILES	S1P1 ag-PAM	S1P3 agonist	D1 allo mod	M1 antag	M1 agonist	TNAP act DEA	M1 antag confirm	mGluR4 antag	others
O=C(CCS(=O)(=O)c1cccc2nonc12)N1CCN(c2ccc(F)cc2)CC1	·	·	–	-6.9	–	–	–	–
O=C(NCCN1CCOCC1)C1CCC(=O)N1C1CCCCC1 (stereo not given)	–	–	–	-1.44	–	–	–	–
CN(c1ccc(C(=O)NCc2ccco2)cc1)S(C)(=O)=O	·	·	·	–	–	–	·	·
CC(=O)c1ccccc1Oc1nc(CN2CCOCC2)nc2scc(-c3cccs3)c12	–	–	–	-2.32	–	–	478	–
Cc1nc(NC(=O)c2ccccc2)sc1-c1csc(N)n1	–	–	–	–	–	–	·	·
O=C(c1ccco1)N1CCN(S(=O)(=O)c2ccc3c(c2)CCN3C(=O)C2CC2)CC1	–	–	4.2	-2.4	–	–	–	–	D1 mod confirm=11508;D1 ag no DA=–;Isoprot counter=–
O=C(NCCN1CCN(C(=O)c2cccs2)CC1)c1cccs1	–	–	–	-2.35	–	–	–	–
O=C(CCSc1nnnn1-c1ccccc1)N1CCOCC1	·	·	–	–	–	–	·	·
C=CCC(O)(CCN1CCCCC1)c1ccccc1 (stereo not given)	–	–	–	-8.04	–	–	97.4	–
CCN=C1SC(C(N)=O)CC(=O)N1CC (stereo not given)	–	–	6.3	-15	–	–	–	–	D1 mod confirm=10588;D1 ag no DA=–;Isoprot counter=–
Cc1ccc(C(C(=O)NC2CCCC2)N2CCCCC2)cc1 (stereo not given)	–	–	–	-3.45	–	–	468	–
CCOC(=O)c1ccc(N2C(=O)C3C(C2=O)C(C(=O)c2ccc(Cl)cc2)N2CCCC32)cc1 (stereo not given)	–	–	–	-1.7	–	–	–	–
Cc1ccc(NC(=O)COC(=O)C2CC2C)c(S(=O)(=O)N2CCCCC2)c1 (stereo not given)	–	–	–	-2.8	–	–	–	–
c1ccc2c(c1)C(=NCC1CCCO1)NC2=NCC1CCCO1 (stereo not given)	–	–	–	–	–	–	·	·
O=C(C1CCN(S(=O)(=O)N2CCOCC2)CC1)N1CCN(c2ccccc2)CC1	–	–	–	–	–	–	·	·
COc1ccc(Nc2ncnc3nc[nH]c23)cc1OC	–	–	·	–	–	–	·	·
CCCn1c(C)cc(C(=O)CN2C(=O)c3ccccc3C2=O)c1C	–	–	–	–	–	–	·	·
Cc1ccc(C2C(=O)N(C3CCC(C)CC3)CC(=O)N2C2CC2)cc1 (stereo not given)	·	·	–	–	–	–	·	·
O=C(Nc1cnc2ccccc2c1)c1ccncc1	–	–	·	–	–	–	·	·
CC1CCN(Cc2ccc(NC(=O)CC3Oc4ccccc4NC3=O)cc2)CC1 (stereo not given)	–	–	2.8	-11	–	–	24	–	D1 mod confirm=–;D1 ag no DA=–;Isoprot counter=–
CCc1ccc(-c2nc(CN3CCC(C(=O)N4CCN(c5ccccn5)CC4)CC3)c(C)o2)cc1	–	–	7.1	-2.6	–	–	–	–	D1 mod confirm=6240;Isoprot counter=2640
O=c1c2ccccc2n(Cc2ccc(F)cc2)c(=O)n1C1CCCC1	–	–	4.9	-14	–	–	–	–	D1 mod confirm=9856;D1 ag no DA=–;Isoprot counter=3276
CCCCC(NC(C)=O)c1nc2ccccc2n1CCCC (stereo not given)	·	·	–	–	–	–	·	·
